From PubChem BioAssay AID1665 (Sanford-Burnham Center for Chemical Genomics, 2009)
Among all 190,000 compounds or so, about 590 (0.31%) were called active.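 How the source made its calls: active means nuclear translocation activity above 50% at 5 µM, with a well cell count of 50 or more; inconclusive means wells under 50 cells across six images, flagged as toxic; inactive means the rest.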 Only a selection was taken, and actives are over-represented in it overall.

Test: beta-catenin nuclear localization change in HeLa – imaging, HeLa cells, immunofluorescence, high-content, primary screen (AID 1665);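 on nuclear translocation activity: per-cell ratio of nuclear to cytoplasmic median beta-catenin stain intensity; plate controls were DMSO negative control for no effect and GSK-3 inhibitor IX positive control for full effect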
Details: at 5 µM; cell count: HeLa beta-catenin nuclear translocation, measured here: cell count, cytotoxicity flag; nuclear translocation activity: stronger effect = higher value
Procedure, shortened: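 test system = HeLa cells, endogenous beta-catenin | dosing = single 5 µM dose plus 0.02–20 µM confirmation series | times = compound treatment 24 h, 37°C, 5% CO2 | technique = beta-catenin immunofluorescence imaging with DAPI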

| SMILES | cell count [cells] | nuclear translocation activity |
| --- | --- | --- |
| C/C(=N/NC(=O)CN1CCN(S(=O)(=O)c2ccc(Br)cc2)CC1)c1ccncc1 | 1320 | -0.5% (inactive) |
| CC12C(=O)N(c3ccccc3)C(=O)C1C(c1ccccc1)N1CCCN12 (stereo unspecified) | 1080 | -5.7% (inactive) |
| Cc1cc(C(=O)N/N=C/c2ccccc2[N+](=O)[O-])c(C)o1 | 1070 | -0.2% (inactive) |
| Cc1cc(=O)[nH]c2nnnn12 | 1080 | -1.2% (inactive) |
| Cc1nn(CC(=O)N/N=C/c2ccc(F)cc2)c(C)c1[N+](=O)[O-] | 1290 | 0.3% (inactive) |
| COc1ccc(C(C(=O)NC(C)(C)C)N(C(=O)Cn2nnc3ccccc32)c2ccc(C(C)=O)cc2)cc1O (stereo unspecified) | 1370 | -1% (inactive) |
| CC(=O)NNC(=O)c1csc(Cc2c(Cl)sc3ccc(Cl)cc23)n1 | 1250 | -0.8% (inactive) |
| COc1ccc(C(=O)N/N=C2\CCS(=O)(=O)c3ccc(F)cc32)cc1OC | 1320 | 0.5% (inactive) |
| C/C(=N\NC(=O)c1cccnc1)c1ccc(-c2ccccc2)cc1 | 1160 | -0.7% (inactive) |
| CCc1cccc(CC)c1NC(=S)Nc1ccc2cn[nH]c2c1 | 1270 | 0.8% (inactive) |
| Cc1cc(CO)nn1-c1ccc([N+](=O)[O-])cc1 | 1190 | -2.5% (inactive) |
| Oc1ccc2ccccc2c1C=Nc1ccccc1 | 1230 | 1.3% (inactive) |
| COc1ccc(NC(=O)C2CCC(CNc3c(N4CCCCC4)c(=O)c3=O)CC2)c(OC)c1 (stereo unspecified) | 1350 | -0.3% (inactive) |
| O=C(COC(=O)c1cc(S(=O)(=O)N2CCCCC2)ccc1Cl)NCc1ccco1 | 1080 | -1.5% (inactive) |
| O=c1[nH]nc(SCCS(=O)(=O)c2ccc(F)cc2)n1-c1ccccc1C(F)(F)F | 1270 | 2.8% (inactive) |
| COc1cc(/C=C(\C#N)c2nc3c(s2)CC(C)CC3)ccc1O (stereo unspecified) | 1440 | 2.5% (inactive) |
| O=C(O)CC1(CC(=O)Nc2cccc(C(F)(F)F)c2)CCCC1 | 1260 | 0.5% (inactive) |
| CC1=NNC(=O)C1CCC(=O)N/N=C(\C)c1ccc(Cl)cc1 (stereo unspecified) | 1240 | 0.6% (inactive) |
| N/C(=N\OC(=O)CCn1cccc(C(F)(F)F)c1=O)c1ccc(OC(F)(F)F)cc1 | 1280 | -1.4% (inactive) |
| O=C(N/N=C/c1cccc([N+](=O)[O-])c1)c1ccncc1 | 1370 | -0.3% (inactive) |
| COC(=O)CNc1nc(Cl)nc(N2CCC(C)CC2)n1 | 1320 | -0.1% (inactive) |
| CC[C@]1(O)C[C@@H]2CN(CCc3c([nH]c4ccccc34)[C@@](C(=O)OC)(c3cc4c(cc3OC)N(C)[C@H]3[C@@](O)(C(=O)OC)[C@H](OC(C)=O)[C@]5(CC)C=CCN6CC[C@]43[C@@H]65)C2)C1 | 560 | -2% (inactive) |

| SMILES | cell count [cells] | nuclear translocation activity |
| --- | --- | --- |
| CCS(=O)(=O)c1cc([N+](=O)[O-])c(Sc2ccccc2N)s1 | 1180 | -2.4% (inactive) |
| O=C(Nc1nnc(CCN2CCCCC2)s1)c1cccc(Cl)c1 | 1310 | 0.2% (inactive) |
| Cc1cccc(N(C)C(=O)c2cc3c(=O)[nH]c4ccc(C)cc4c3s2)c1 | 369 | 61.3% (active) |
| Cc1cc2c(cc1C)N(Cc1ccccc1)C1=NCCCN12 | 1210 | -0.7% (inactive) |
| C[C@@H](NC(=O)OC(C)(C)C)c1nnc(S(=O)(=O)Cc2ccccc2)o1 | 1360 | -0.8% (inactive) |
| O=[N+]([O-])c1ccc2nc(-c3ccccn3)[nH]c2c1 | 1380 | -0.1% (inactive) |
| O=C(NNC(=O)c1cc2c(s1)CCCC2)c1ccccc1 | 547 | -1.8% (inactive) |
| O=C(O)C1CCN(C(=O)c2cc(F)cc3c2OCOC3)CC1 | 1200 | -2.6% (inactive) |
| CCN1CCN(c2nc(Nc3cccc(F)c3)nc(N)c2[N+](=O)[O-])CC1 | 1210 | -1.4% (inactive) |
| COc1ccccc1/C=N\Nc1cc(C)nc(-n2nc(C)cc2C)n1 | 900 | 0.7% (inactive) |
| COc1ccc(C2=NOC(C(=O)NCc3ccco3)C2)cc1OC (stereo unspecified) | 701 | 166% (active) |
| COc1cc(C=O)ccc1Oc1nnnn1-c1ccccc1 | 1310 | -0.4% (inactive) |
| Cc1ccc(CCC(=O)Nc2ncc(Cc3cc(Cl)ccc3Cl)s2)o1 | 142 | 73.2% (active) |
| COc1ccc(CNC(=O)C2CC(c3ccc(C(F)(F)F)cc3)=NO2)cc1 (stereo unspecified) | 1110 | 2.2% (inactive) |
| CCc1nc2sc(C(=O)O)c(N)c2c2c1CCCC2 | 1230 | 2.4% (inactive) |
| O=C(Nc1cccnc1)c1cc([N+](=O)[O-])ccc1Cl | 1370 | -0.7% (inactive) |
| COc1ccc(N2C(=O)c3ccccc3NC2c2ccc(OC)c(CN3CCOCC3)c2)cc1 (stereo unspecified) | 1290 | 0.6% (inactive) |
| Nc1ccc(C(=O)OCC(=O)NC2CCS(=O)(=O)C2)cc1[N+](=O)[O-] (stereo unspecified) | 1260 | -3.1% (inactive) |
| O=C(NC(=O)N1CCSCC1)c1c(Cl)cccc1Cl | 1280 | 0.2% (inactive) |
| Cc1noc(C)c1C(=O)OCC(=O)N1CCN(S(=O)(=O)c2ccc3ccccc3c2)CC1 | 1300 | 0.1% (inactive) |
| Cc1ccc(C)c2[nH]c(=O)c(CN(Cc3cccnc3)C(=S)NCc3ccco3)cc12 | 1320 | -1.9% (inactive) |
| Cc1ccc(C(=O)NNC(=O)c2cccs2)cc1 | 1120 | -0.6% (inactive) |

| SMILES | cell count [cells] | nuclear translocation activity |
| --- | --- | --- |
| CCOc1ccccc1N1CN(Cc2ccccc2)CNC1=S | 1340 | -1.3% (inactive) |
| Nc1ccc2nn(-c3ccc(Cl)cc3)nc2c1 | 1360 | 1% (inactive) |
| O=C(Nc1ccc(S(=O)(=O)N2CCOCC2)cc1)c1ccc2ncsc2c1 | 1420 | -1.2% (inactive) |
| Cc1ccc(S(=O)(=O)N2CCCC2CO)cc1 (stereo unspecified) | 831 | -0.4% (inactive) |
| COc1cc2nc(Cl)nc(NCCO)c2cc1OC | 1310 | 0.1% (inactive) |
| Cn1c(SCC(=O)N2CCOCC2)nnc1-c1ccc2ncccc2c1 | 1320 | 0.1% (inactive) |
| COc1ccc(CCNC(=O)C(=O)Nc2ccc3nc4n(c(=O)c3c2)CCCCC4)cc1OC | 1400 | 0.2% (inactive) |
| Cc1ccccc1-c1nc(C#N)c(NCc2ccco2)o1 | 1080 | -3.1% (inactive) |
| CC(C)Sc1nnc([C@H](Cc2ccccc2)NC(=O)OC(C)(C)C)o1 | 1410 | 0.4% (inactive) |
| Cn1nccc1NC(=O)Nc1ccc(OC(F)(F)F)cc1 | 1280 | 0.7% (inactive) |
| CN(C)C(=O)c1coc2nc3ccccc3nc12 | 1300 | -0.3% (inactive) |
| Cc1ccc(/C=N/NC(=S)NC2CCCCC2)o1 | 1310 | -0.8% (inactive) |
| COC(=O)c1sccc1NN1C(=O)c2ccccc2C1=O | 1180 | -1.9% (inactive) |
| CCCC(=O)Nc1nc2ccc(NC(=O)c3c(F)c(F)c(OC)c(F)c3F)cc2s1 | 260 | 57.6% (active) |
| COC(=O)c1ccccc1N=Nc1c(C)[nH][nH]c1=O | 1310 | -1.6% (inactive) |
| CC(C)(C)NC(=O)/C(=C/c1cccnc1)NC(=O)c1ccco1 | 1310 | -0.7% (inactive) |
| COc1c(N2CCN(C(=S)Nc3ccccc3F)C(C)C2)c(F)cc2c(=O)c(C(=O)O)cn(C3CC3)c12 (stereo unspecified) | 1380 | 0.4% (inactive) |
| O=C(O)c1ccccc1OCc1ccccc1Cl | 1320 | -1.2% (inactive) |
| COc1ccc(Nc2cc(C)nc(-n3nc(C)cc3C)n2)cc1 | 451 | 249% (active) |
| COc1ccc2c(CC(=O)OCC(=O)NC(N)=O)coc2c1 | 1100 | -0.9% (inactive) |
| Cc1onc(NC(=O)c2ccc([N+](=O)[O-])o2)c1Br | 1260 | 5.1% (inactive) |
| CC(=O)NC1=NN(C(C)=O)C(C)(c2ccc(Cl)s2)S1 (stereo unspecified) | 101 | 68.6% (active) |

| SMILES | cell count [cells] | nuclear translocation activity |
| --- | --- | --- |
| Cc1ccc(/C=N/NC(=O)COc2ccccc2-c2ccccc2)cc1 | 162 | 107% (active) |
| CC/C=C/C(=O)N1CC2(CC(c3cccc(NC(=O)CC)c3)=NO2)C[C@H]1C(N)=O (stereo partly specified) | 1030 | 0.6% (inactive) |
| CCOC(=O)c1ccc(-c2ccc(C(=O)Nc3cccnc3)o2)cc1 | 659 | 56.9% (active) |
| NS(=O)(=O)c1ccc(NC2=CC(c3ccc(F)cc3)N(c3ccc(S(N)(=O)=O)cc3)C2=O)cc1 (stereo unspecified) | 1320 | 0.9% (inactive) |
| O=C(O)C(F)(F)C(NCc1ccccc1)c1ccccc1 (stereo unspecified) | 1280 | 0% (inactive) |
| Cc1cc(C(=O)OCC(=O)NCc2ccco2)c(C)n1-c1ccccc1 | 337 | 94.1% (active) |
| O=C(c1c(Cl)cccc1Cl)N1CCN(c2cccc3[nH]ccc23)CC1 | 1260 | -1.5% (inactive) |
| NC(=O)N/N=C\c1cccs1 | 1280 | 0.1% (inactive) |
| Cc1ccc(C2CC(=O)NC(SCC(=O)OCc3ccccc3)=C2C#N)o1 (stereo unspecified) | 922 | 47.9% (inactive) |
| O=C(O)/C=C/c1ccc2c(c1)OCCO2 | 1430 | -1.2% (inactive) |
| COc1ccc(-c2nn(C)c(=O)c3ccccc23)cc1CNC(=O)C1CCCCC1 | 1350 | 0.1% (inactive) |
| O=C(Cn1cnc2cc([N+](=O)[O-])ccc2c1=O)NC(=O)NCc1ccccc1 | 1320 | -2.1% (inactive) |
| COc1ccc(Nc2nc(Cl)nc(NCc3ccco3)n2)cc1 | 1380 | 3% (inactive) |
| O=C(NCC1CCCO1)c1cc(-c2ccccc2)nc2ccccc12 (stereo unspecified) | 1120 | -2% (inactive) |
| O=C(NCCc1c[nH]c2ccc(Cl)cc12)c1ccc([N+](=O)[O-])cc1 | 1380 | 1.3% (inactive) |
| Cc1nnc2n1N=C(c1ccc3c(c1)NC(=O)CO3)CS2 | 1300 | -0.7% (inactive) |
| CCc1nc2sc3c(Cl)ncnc3c2c2c1CCCC2 | 1350 | -1.6% (inactive) |
| O=C(NNC(=S)NC1CC2CCC1C2)c1ccc(Cl)cc1 (stereo unspecified) | 1150 | -1.4% (inactive) |
| Cc1ccc(C(=O)N/C(=C\c2ccco2)C(=O)NC2CCS(=O)(=O)C2)cc1 (stereo unspecified) | 1360 | -0.2% (inactive) |
| Cc1ccc(OCC(=O)N/N=C\c2ccco2)c(C)c1 | 1340 | -1.4% (inactive) |
| CCOC(=O)N/N=C1\CC(C)S(=O)(=O)c2ccc(Cl)cc21 (stereo unspecified) | 1360 | 0.2% (inactive) |
| Cc1cnc(NC(=O)CSc2nnc(-c3ccc(Cl)cc3Cl)n2N)s1 | 1100 | -0.9% (inactive) |
